As usually defined, the Ki is a measure of affinity in units of concentration, obtained from inhibition or displacement. For orientation: inhibition in vivo means how much of the control response was suppressed. One may read the bioavailability as the share of a dose that reaches the circulation, judged against a reference dose that is usually intravenous. Read a high bioavailability as much systemic uptake. The half-life is the time needed for the level to fall by half in the phase considered. Low readings indicate rapid decline, high ones slow decline. A word on the AUC(0-t): it is the area under the concentration-time curve up to a stated or last time point. Lower therefore signals less exposure.

Structures are written as SMILES.

One data set addresses Substance-P receptor (Homo sapiens, UniProt P25103). As to the kind of experiment: Displacement of [3H]SAr-Met from human recombinant NK1 receptor expressed in CHO cells. Type of data set: cell-based. In short, it runs like this: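 Membranes from CHO cells expressing recombinant human NK1 receptor; radioligand [3H]-Sar-Met substance P used near its experimentally derived Kd. Ki derived by Cheng–Prusoff equation. Binding values are the average of two or three independent determinations.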
In general terms: Loss of bound radioactivity is the signal in a displacement assay; it reports binding, not function.

Data set [1] deals with Meriones unguiculatus. As to the kind of experiment: Inhibition of GR-73632-induced foot tapping in Mongolian gerbil assessed as duration of repetitive hind foot tapping pretreated at 1 mg/kg, icv before GR-73632 challenge measured after 4 hrs. As to conditions: oral, in the assay text read “po before” for “icv before”. Type of data set: functional. The method in brief:
(§1)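 Female Mongolian gerbils given NK1 agonist GR73632 (3 pmol) by icv injection. Test antagonists given orally in 0.4% methylcellulose in distilled water at the indicated dose, at various pretreatment times before agonist. After recovery from anesthesia, animals observed 5 min in clear boxes and hind-foot tapping duration timed. Result expressed as % decrease versus vehicle-treated controls.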

Data set [2] can be described thus: Oral bioavailability in rat at 10 mg/kg. As to conditions: in vivo. Type of data set: ADME, organism-based. The method in brief: (§2)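 Rat pharmacokinetics after oral dosing at 10 mpk (unless otherwise specified), vehicle 20% HPBCD.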
A short description of data set [3]: Half life in rat at 10 mg/kg, po. Type of data set: ADME, organism-based. On the set-up: dose 10 mg/kg, route oral. As to conditions: in vivo. In short, it runs like this:
as §2

The nature of data set [4]: AUC (0 to 6 hrs) in rat at 5 mg/kg, po after 24 hrs. Format: ADME, organism-based. As to conditions: plasma. On the set-up: time < 6 hr, dose 5 mg/kg, route oral.
For data set [5], the system named is Meriones unguiculatus. As to the kind of experiment: Inhibition of GR-73632-induced foot tapping in Mongolian gerbil assessed as duration of repetitive hind foot tapping pretreated at 0.3 mg/kg, icv before GR-73632 challenge measured after 4 hrs. As to conditions: oral, in the assay text read “po” for “icv”. Type of data set: functional. The method in brief: as §1

Data set [6] is described as follows: AUC (0 to 6 hrs) in rat at 10 mg/kg, po after 6 hrs. Format: ADME, organism-based. On the set-up: time < 6 hr, dose 10 mg/kg, route oral. As to conditions: plasma. In short, it runs like this: as §2
Data set [7] in a line: AUC (0 to 6 hrs) in rat at 10 mg/kg, po. Type of data set: ADME, organism-based. Also noted: time < 6 hr, dose 10 mg/kg, route oral. As to conditions: plasma. The method in brief:
as §2

For data set [8], the system named is Meriones unguiculatus. As to the kind of experiment: Inhibition of GR-73632-induced foot tapping in Mongolian gerbil assessed as duration of repetitive hind foot tapping pretreated at 0.1 mg/kg, icv before GR-73632 challenge measured after 4 hrs. Format: functional. As to conditions: oral, in the assay text read “po” for “icv”. In short, it runs like this:
as §1

Sequence of Substance-P receptor (P25103 whole entry): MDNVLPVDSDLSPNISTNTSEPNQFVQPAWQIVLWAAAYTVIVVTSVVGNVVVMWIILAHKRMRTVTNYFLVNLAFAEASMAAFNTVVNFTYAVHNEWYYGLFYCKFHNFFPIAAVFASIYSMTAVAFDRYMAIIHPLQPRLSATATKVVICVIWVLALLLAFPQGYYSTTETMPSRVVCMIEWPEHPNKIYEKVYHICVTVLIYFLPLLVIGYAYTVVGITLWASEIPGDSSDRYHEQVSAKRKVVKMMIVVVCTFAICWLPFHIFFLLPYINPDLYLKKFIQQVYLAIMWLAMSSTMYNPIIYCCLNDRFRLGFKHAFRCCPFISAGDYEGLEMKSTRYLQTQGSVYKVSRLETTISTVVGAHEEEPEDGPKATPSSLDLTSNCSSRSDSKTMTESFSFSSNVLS

Turning to `C[C@@H](OC[C@@]1(c2ccccc2)CC[C@H](C(N)=O)CN1)c1cc(C(F)(F)F)cc(C(F)(F)F)c1`, the Ki on Substance-P receptor came out at 0.22 nM. For the same molecule, the inhibition in vivo at 1 mg/kg in the data set on Meriones unguiculatus [1] came to 92%. Further, in data set [2], the bioavailability worked out at 68%. The molecule also showed a half-life in data set [3] of 3.4 h. The AUC(0-t) at 6 h in [4] came out at 2600 ng·h/mL. Also, in the data set with Meriones unguiculatus [5], the inhibition in vivo at 0.3 mg/kg stood at 82%.

Take `C[C@@H](OC[C@@]1(c2ccccc2)CC[C@@H](C(=O)NC2CC2)CN1)c1cc(C(F)(F)F)cc(C(F)(F)F)c1`: on Substance-P receptor, the Ki came out at 0.4 nM. Further, the inhibition in vivo at 1 mg/kg in the data set on Meriones unguiculatus [1] came to 69%.

Consider `CNC(=O)[C@@H]1CC[C@@](CO[C@H](C)c2cc(C(F)(F)F)cc(C(F)(F)F)c2)(c2ccccc2)NC1`, for which, at Substance-P receptor, the Ki stood at 0.56 nM. Moreover, the AUC(0-t) at 6 h in [6] came to 166 ng·h/mL. In addition, in the data set on Meriones unguiculatus [1], the inhibition in vivo at 1 mg/kg was 80%.

Consider `FC(F)(F)c1cc(COCC2(c3ccccc3)CCCCN2)cc(C(F)(F)F)c1` (configuration not stated), for which the Ki at Substance-P receptor was determined as 1 nM.

In the case of `C[C@@H](OC[C@@]1(c2ccccc2)CC[C@H](N2CCCC2=O)CN1)c1cc(C(F)(F)F)cc(C(F)(F)F)c1`, the inhibitory constant (Ki) at Substance-P receptor was determined as 0.26 nM. The inhibition in vivo at 1 mg/kg in the data set on Meriones unguiculatus [1] amounted to 61%. The AUC(0-t) at 6 h in data set [7] was determined as 13800 ng·h/mL.

For the molecule `CC(=O)N[C@H]1CC[C@@](CO[C@H](C)c2cc(C(F)(F)F)cc(C(F)(F)F)c2)(c2ccccc2)NC1`, the inhibition in vivo at 0.1 mg/kg in the data set on Meriones unguiculatus [8] is 83%. In addition, at Substance-P receptor, the Ki was 0.15 nM. In addition, in the data set on Meriones unguiculatus [1], the inhibition in vivo at 1 mg/kg was 100%. Also, the bioavailability in data set [2] amounted to 63%. The half-life in data set [3] was 3.2 h. In data set [7], the AUC(0-t) at 6 h turned out to be 10000 ng·h/mL. Also, in the data set on Meriones unguiculatus [5], the inhibition in vivo at 0.3 mg/kg was found to be 99%.

Turning to `C[C@@H](OC[C@@]1(c2ccccc2)CC[C@H](N2CCNC2=O)CN1)c1cc(C(F)(F)F)cc(C(F)(F)F)c1`, the inhibitory constant (Ki) on Substance-P receptor came to 0.59 nM. In addition, in the data set with Meriones unguiculatus [1], the inhibition in vivo at 1 mg/kg amounted to 86%. Further, the inhibition in vivo at 0.3 mg/kg in the data set with Meriones unguiculatus [5] amounted to 71%.

Turning to `C[C@@H](OC[C@@]1(c2ccccc2)CC[C@H](NC2=NCCO2)CN1)c1cc(C(F)(F)F)cc(C(F)(F)F)c1`, the inhibitory constant (Ki) on Substance-P receptor was determined as 0.28 nM. In addition, the inhibition in vivo at 1 mg/kg in the data set on Meriones unguiculatus [1] was 37%.

As to `C[C@@H](OC[C@@]1(c2ccccc2)CCCCN1)c1cc(C(F)(F)F)cc(C(F)(F)F)c1`, the Ki on Substance-P receptor was determined as 0.3 nM.

In the case of `C[C@@H](OC[C@@]1(c2ccccc2)CC[C@H](NS(C)(=O)=O)CN1)c1cc(C(F)(F)F)cc(C(F)(F)F)c1`, the Ki at Substance-P receptor is 1.03 nM. Also, the inhibition in vivo at 1 mg/kg with Meriones unguiculatus [1] was determined as 90%. This molecule also displayed an AUC(0-t) at 6 h in data set [7] of 5940 ng·h/mL. Besides, the inhibition in vivo at 0.3 mg/kg with Meriones unguiculatus [5] worked out at 25%.

On to `C[C@@H](OC[C@@]1(c2ccccc2)CC[C@H](NC(=O)C2CC2)CN1)c1cc(C(F)(F)F)cc(C(F)(F)F)c1`, for which the Ki on Substance-P receptor is 0.23 nM. The inhibition in vivo at 1 mg/kg with Meriones unguiculatus [1] was 100%. This molecule also returned an area under the curve AUC(0-t) at 6 h in [7] of 5260 ng·h/mL. Moreover, the inhibition in vivo at 0.3 mg/kg in the data set on Meriones unguiculatus [5] is 79%.

For the molecule `CCNC(=O)[C@H]1CC[C@@](CO[C@H](C)c2cc(C(F)(F)F)cc(C(F)(F)F)c2)(c2ccccc2)NC1`, on Substance-P receptor, the Ki is 0.37 nM. In data set [6], this molecule returned an AUC(0-t) at 6 h of 3680 ng·h/mL. Further, the inhibition in vivo at 1 mg/kg in the data set with Meriones unguiculatus [1] turned out to be 92%. The inhibition in vivo at 0.3 mg/kg in the data set with Meriones unguiculatus [5] is 28%.

As for `CNC(=O)[C@H]1CC[C@@](CO[C@H](C)c2cc(C(F)(F)F)cc(C(F)(F)F)c2)(c2ccccc2)NC1`, the Ki on Substance-P receptor turned out to be 0.26 nM. Further, the inhibition in vivo at 1 mg/kg with Meriones unguiculatus [1] turned out to be 91%. In addition, the inhibition in vivo at 0.3 mg/kg with Meriones unguiculatus [5] worked out at 29%.

Consider `C[C@@H](OC[C@@]1(c2ccccc2)CC[C@H](NC(N)=O)CN1)c1cc(C(F)(F)F)cc(C(F)(F)F)c1`, for which the Ki on Substance-P receptor was determined as 0.69 nM. The inhibition in vivo at 1 mg/kg in the data set on Meriones unguiculatus [1] came out at 96%. This molecule also yielded an AUC(0-t) at 6 h in data set [7] of 6040 ng·h/mL. For the same molecule, in the data set with Meriones unguiculatus [5], the inhibition in vivo at 0.3 mg/kg came to 6%.

As to `C[C@@H](OC[C@@]1(c2ccccc2)CC[C@@H](C(N)=O)CN1)c1cc(C(F)(F)F)cc(C(F)(F)F)c1`, the Ki on Substance-P receptor came out at 0.19 nM. The AUC(0-t) at 6 h in [6] amounted to 1690 ng·h/mL. For the same molecule, the inhibition in vivo at 1 mg/kg with Meriones unguiculatus [1] was found to be 90%. In addition, the inhibition in vivo at 0.3 mg/kg in the data set on Meriones unguiculatus [5] came out at 75%.

As to `CCC(=O)N[C@H]1CC[C@@](CO[C@H](C)c2cc(C(F)(F)F)cc(C(F)(F)F)c2)(c2ccccc2)NC1`, in the data set with Meriones unguiculatus [8], the inhibition in vivo at 0.1 mg/kg is 50%. Besides, at Substance-P receptor, the Ki was determined as 0.29 nM. The inhibition in vivo at 1 mg/kg with Meriones unguiculatus [1] worked out at 100%. This molecule showed an AUC(0-t) at 6 h in data set [7] of 1950 ng·h/mL. For the same molecule, the inhibition in vivo at 0.3 mg/kg in the data set with Meriones unguiculatus [5] is 93%.

As to `C[C@@H](OC[C@@]1(c2ccccc2)CC[C@H](C(=O)NC2CC2)CN1)c1cc(C(F)(F)F)cc(C(F)(F)F)c1`, the Ki on Substance-P receptor was 0.34 nM. For the same molecule, in data set [6], the area under the curve AUC(0-t) at 6 h was 1940 ng·h/mL. Also, the inhibition in vivo at 1 mg/kg in the data set on Meriones unguiculatus [1] turned out to be 45%.

As for `CC(=O)N[C@@H]1CC[C@@](CO[C@H](C)c2cc(C(F)(F)F)cc(C(F)(F)F)c2)(c2ccccc2)NC1`, the Ki on Substance-P receptor was found to be 0.35 nM. Also, the inhibition in vivo at 1 mg/kg in the data set on Meriones unguiculatus [1] is 76%. Moreover, the AUC(0-t) at 6 h in [7] came out at 795 ng·h/mL. Further, the inhibition in vivo at 0.3 mg/kg with Meriones unguiculatus [5] was 36%.

Turning to `C[C@@H](OC[C@@]1(c2ccccc2)CC[C@H](Nc2ncccn2)CN1)c1cc(C(F)(F)F)cc(C(F)(F)F)c1`, at Substance-P receptor, the Ki worked out at 0.33 nM. Besides, the inhibition in vivo at 1 mg/kg in the data set on Meriones unguiculatus [1] came out at 5%.

As for `CCNC(=O)[C@@H]1CC[C@@](CO[C@H](C)c2cc(C(F)(F)F)cc(C(F)(F)F)c2)(c2ccccc2)NC1`, the Ki on Substance-P receptor was found to be 1.13 nM. Moreover, the inhibition in vivo at 1 mg/kg in the data set with Meriones unguiculatus [1] was found to be 78%.

For the origin of these results see ChEMBL document CHEMBL1268816, “Discovery of a series of potent, orally active α,α-disubstituted piperidine NK(1) antagonists” (Bioorg Med Chem Lett, 2010).
